Measured values taken from ChEMBL document CHEMBL3244412, “Benzopyrones. 14. Synthesis and antiallergic properties of some N-tetrazolylcarboxamides and related compounds” (1978).
In brackets after ≈: the same amount, converted by molar mass.

How the values were obtained:
[1] = Antianaphylactic activity in rat mast cells assessed as inhibition of DNP-ovalbumin-induced histamine release after 15 mins by superfusion assay relative to 4-oxo-N-(5-tetrazolyl)-4H-l-benzopyran-2-carboxamide; assay type: functional, Mast cell
Summary of the method: (§1)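 Peritoneal and pleural cells from male albino rats were washed, sensitized with 1:10 rat reaginic anti-DNP-ovalbumin serum for 2 h at 37 °C, and resuspended at 1.2-1.7 × 10⁵ mast cells/mL. Compound and DNP-ovalbumin were added together and incubated for 15 min at 37 °C. Supernatant (free) and lysed-cell (residual) histamine were assayed by guinea pig ileum superfusion bioassay. Inhibition of net histamine release was used to derive EC50 from dose ranging against the reference compound.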

[2] = Antianaphylactic activity in rat mast cells assessed as inhibition of DNP-ovalbumin-induced histamine release after 15 mins by superfusion assay; assay type: functional; details: Mast cell, 0.25 h, read-out: ED50 (the source's name); summary of the method: as §1
[3] = test system: Rattus norvegicus; assay: Antiallergic activity in rat assessed as inhibition of DNP-ovalbumin-induced passive cutaneous anaphylaxis at 1 mg/kg, iv after 30 mins relative to control; assay type: functional; details: for inhibition in vivo at 1 mg/kg: Rattus norvegicus, iv, 0.5 h
Summary of the method: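 Female albino rats (groups of four) were shaved and sensitized by dorsal intradermal injection of 0.1 mL diluted rat reaginic anti-DNP-ovalbumin serum, raised with Bordetella pertussis adjuvant. After 48 h they were challenged iv with 2 mg DNP-ovalbumin in 0.5 mL 1% Evans blue/saline, with the compound given iv in aqueous solution at the same time. After 30 min, skin weals were scored visually on a 5-point scale; % inhibition was taken versus vehicle controls.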

SMILES | fold change (potency relative to reference compound) [1] | EC50 [2] [µg/mL] | inhibition in vivo at 1 mg/kg [3] [%] | inhibition (INH) [3] [%]
NC(=O)c1cc(=O)c2ccc(O)c(N)c2o1 | <0.005 | > 18 | 15 | 
O=C(Nc1nnn[nH]1)c1oc2ccccc2c(=O)c1NCCO | 0.18 | 0.085 (≈ 0.269 µM) | 100 | 
O=C(O)CCNC(=O)c1cc(=O)c2ccccc2o1 | <0.005 | > 18 | 0 | 
COc1ccc2c(=O)cc(C(=O)Nc3nnn[nH]3)oc2c1 | 1.8 | 0.048 (≈ 0.167 µM) | 75 | 
Cn1nnnc1NC(=O)c1cc(=O)c2ccccc2o1 | <0.005 | > 18 | 0 | 
Cc1ccc2c(=O)cc(C(=O)Nc3nnn[nH]3)oc2c1.NCCO | 0.75 | 0.16 |  | 80
Cc1oc2ccc(S(=O)(=O)Nc3nnn[nH]3)cc2c(=O)c1C | <0.005 | > 18 | 20 | 
O=C(Nc1nnn[nH]1)c1coc(=O)c2ccccc12 | <0.005 | > 18 | 0 | 
O=C(Nc1nccs1)c1cc(=O)c2ccccc2o1 | <0.005 | > 18 | 15 | 
O=C(Nc1nnn[nH]1)c1ccc2oc(C(=O)Nc3nnn[nH]3)cc(=O)c2c1 | 0.1 | 0.55 (≈ 1.49 µM) | 100 | 
O=C(Nc1nnn[nH]1)c1cccc2c(=O)c3ccccc3[nH]c12 | 0.14 | 0.65 (≈ 2.12 µM) | 90 | 
CN(C(=O)c1cc(=O)c2ccccc2o1)c1nnn[nH]1 | <0.005 | > 18 | 0 | 
O=C(Nc1nnn[nH]1)c1oc2ccccc2c(=O)c1N1CCOCC1 | <0.005 | > 18 | 10 | 
CCOC(=O)c1cc(=O)c2cc(NC(=O)Cc3nnn[nH]3)ccc2o1 | 0.005 | 11 (≈ 32 µM) | 65 | 
Cn1nnc(NC(=O)c2cc(=O)c3ccccc3o2)n1 |  |  | 25 | 
Cc1ccc2oc(C(=O)Nc3nnn[nH]3)c(-c3ccccc3)c(=O)c2c1 | 0.005 | 8 (≈ 23 µM) | 50 | 
NCCCO.O=C(Nc1nnn[nH]1)c1oc2ccccc2c(=O)c1NCCCO | 0.67 | 0.024 | 100 | 
O=C(O)c1ccc2occc(=O)c2c1 | <0.005 | > 18 | 0 | 
Cc1c(C(=O)Nc2nnn[nH]2)oc2ccccc2c1=O | 1 | 0.4 (≈ 1.47 µM) | 70 | 
Cc1ccc2oc(C(=O)O)c(-c3ccccc3)c(=O)c2c1 | <0.005 | > 18 | 0 | 
O=C(Nc1nnn[nH]1)c1cc(=O)c2cc(Cl)ccc2o1 | 0.12 | 0.75 (≈ 2.57 µM) | 65 | 
O=C(Nc1nc[nH]n1)c1cc(=O)c2ccccc2o1 | 0.002 | 5 (≈ 19.5 µM) | 0 | 
Cc1ccc2oc(C(=O)Nc3nnn[nH]3)cc(=O)c2c1 | 1.2 | 0.075 (≈ 0.277 µM) | 75 | 

SMILES | fold change (potency relative to reference compound) [1] | EC50 [2] [µg/mL] | inhibition in vivo at 1 mg/kg [3] [%] | inhibition (INH) [3] [%]
O=C(/C=C/c1coc2ccccc2c1=O)Nc1nnn[nH]1 | <0.005 | 6 (≈ 21.2 µM) | 65 | 
Cc1ccc2c(=O)cc(C(=O)Nc3nnn[nH]3)oc2c1 | 0.19 | 0.58 (≈ 2.14 µM) | 75 | 
CNc1c(C(=O)Nc2nnn[nH]2)oc2ccccc2c1=O | 0.04 | 0.4 (≈ 1.4 µM) | 100 | 
O=C(Nc1nnn[nH]1)c1cc(=O)c2cc([N+](=O)[O-])ccc2o1 | 0.01 | 5.5 (≈ 18.2 µM) | 15 | 
NC(=O)c1cc(=O)c2cc(N)ccc2o1 | <0.005 | > 18 | 10 | 
COc1ccc2c(=O)c(-c3ccccc3)c(C(=O)Nc3nnn[nH]3)oc2c1 | <0.005 | > 18 | 25 | 
O=C(Nc1nnn[nH]1)c1cc(=O)c2cc(-c3nnn[nH]3)ccc2o1 | 0.85 | 0.1 (≈ 0.307 µM) | 70 | 
O=C(Nc1nnn[nH]1)c1coc2ccccc2c1=O | 0.48 | 0.033 (≈ 0.128 µM) | 65 | 
O=C(Nc1nnn[nH]1)c1cc(=O)c2ccc(O)cc2o1 | 0.77 | 0.11 (≈ 0.403 µM) | 65 | 
O=C(Nc1nnn[nH]1)c1ccc2occc(=O)c2c1 | 0.08 | 0.7 (≈ 2.72 µM) | 35 | 
CCOC(=O)C(=O)Nc1ccc2oc(C(=O)OCC)cc(=O)c2c1 | 0.005 | 12 (≈ 36 µM) | 65 | 
CN1CCN(C(=O)c2cc(=O)c3ccccc3o2)CC1.Cl | <0.005 | > 18 | 0 | 
O=C(Nc1nnn[nH]1)c1ccc2oc(-c3nnn[nH]3)cc(=O)c2c1 | 1 | 0.055 (≈ 0.169 µM) | 70 | 
O=C(Nc1nnn[nH]1)c1oc2ccccc2c(=O)c1Cl | 0.11 | 0.8 (≈ 2.74 µM) | 75 | 
CN1CCN(C(=O)c2coc3ccccc3c2=O)CC1.Cl | 0.007 | 14 | 20 | 
O=C(O)c1coc2ccccc2c1=O | <0.005 | > 18 | 20 | 
O=C(O)CNC(=O)c1ccc2oc(C(=O)NCC(=O)O)cc(=O)c2c1 | <0.005 | > 18 | 10 | 
O=C(O)CCCCCNC(=O)c1cc(=O)c2ccccc2o1 | <0.005 | > 18 | 0 | 
N#Cc1ccc2oc(C(=O)Nc3nnn[nH]3)cc(=O)c2c1 | 0.03 | 2.3 (≈ 8.15 µM) | 100 | 
O=c1c(/C=N/O)coc2ccccc12 | 0.0006 | > 18 | 25 | 
O=C([O-])c1cc(=O)c2c(OCC(O)COc3cccc4oc(C(=O)[O-])cc(=O)c34)cccc2o1.[Na+].[Na+] [CROMOLYN SODIUM] | 0.02 | 2.55 | 40 | 
O=C(O)CCCNC(=O)c1cc(=O)c2ccccc2o1 | <0.005 | > 18 | 0 | 
CN1CCN(C(=O)/C=C/c2coc3ccccc3c2=O)CC1 | <0.005 | > 18 | 0 | 
